This is an account of results in ChEMBL document CHEMBL1122485, “Antibacterially active substituted anilides of carboxylic and sulfonic acids” (1983).

In brackets after ≈: the same amount, converted by molar mass.

Assay [1] relates to Lactiplantibacillus plantarum. Description: Activity at 10 ppm against Lactobacillus plantarum; x=Effective. The assay is classed as functional, organism-based. The gist of the method: (§1)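 Gram-positive panel on nutrient agar containing compound at 10, 1.0 and 0.1 ppm, duplicate plates. Six 15-µL drops per species, each holding 10⁷ vegetative cells (10⁶ for L. plantarum). Hexachlorophene and no-compound plates were run alongside. Plates were incubated 5 days at 30 °C and scored for growth. MIC was taken as the lowest level with no colonies on either plate.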

The subject of assay [2] is Staphylococcus aureus. Description: Bacteriostatic activity against Staphylococcus aureus ATCC 6538 at 10 ppm concentration; + =Positive. The assay is classed as functional, organism-based. In outline:
(§2)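 S. aureus was inoculated at 10⁷/mL into 10 mL nutrient broth with 10 ppm compound. Those tubes were centrifuged (10000g, 10 min), resuspended in sterile diluent and streaked onto nutrient agar. Colonies after 48 h at 30 °C meant bacteriostatic; none meant bactericidal.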

For assay [3], the system named is Staphylococcus aureus. Description: Minimum inhibitory concentration against staphylococcus aureus ATCC 6538. The assay is classed as functional. In outline: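 Agar dilution: 1% stocks in 95% ethanol or water, serially diluted into nutrient agar (pH 6.8) to 1000, 100, 10 and 1 ppm. Plates were dried 30 min at 37 °C and spotted with ten drops of 24-h nutrient broth culture. Incubation was 48 h at 37 °C, in duplicate, with hexachlorophene as standard. MIC was the lowest level with no growth of any inoculum on either dish.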

Assay [4] relates to Staphylococcus aureus. Description: Bactericidal activity against Staphylococcus aureus ATCC 6538 at 10 ppm concentration; - = Negative. Format: functional, organism-based. In outline:
as §2

For assay [5], the system named is Enterococcus faecalis. Description: Activity at 10 ppm against Streptococcus faecalis; x=Effective. The assay is classed as functional, organism-based. The gist of the method:
as §1

For assay [6], the system named is Bacillus cereus. Description: Activity at 10 ppm against Bacillus cereus NRRL 3711; x=Effective. Format: functional, organism-based. In outline:
as §1

Assay [7] relates to Staphylococcus aureus. Description: Activity at 10 ppm against Staphylococcus aureus ATCC 6538; x=Effective. The assay is classed as functional, organism-based.
For assay [8], the system named is Staphylococcus aureus. Description: Bacteriostatic activity against Staphylococcus aureus ATCC 6538 at 10 ppm concentration; x=Effective. Format: functional, organism-based. In outline: as §2
The subject of assay [9] is Bacillus cereus. Description: Activity at 10 ppm against Bacillus cereus NRRL 3711; d=A few resistant colonies grew. Format: functional, organism-based. In outline:
as §1

The subject of assay [10] is Staphylococcus aureus. Description: Bactericidal activity against Staphylococcus aureus ATCC 6538 at 10 ppm concentration; -=Negative. Format: functional, organism-based. The gist of the method: as §2
For assay [11], the system named is Bacillus cereus. Description: Activity at 1 ppm against Bacillus cereus NRRL 3711; x=Effective. Format: functional, organism-based. In outline:
as §1

Assay [12] relates to Staphylococcus aureus. Description: Bactericidal activity against Staphylococcus aureus ATCC 6538 at 1 ppm concentration; + =Positive. Format: functional, organism-based.
Assay [13] relates to Staphylococcus aureus. Description: Activity at 1 ppm against Staphylococcus aureus ATCC 6538; x=Effective. Format: functional, organism-based.
The test system of assay [14] is Staphylococcus aureus. Description: Bacteriostatic activity against Staphylococcus aureus ATCC 6538 at 1 ppm concentration; + =Positive. The assay is classed as functional, organism-based.
Assay [15] concerns Lactiplantibacillus plantarum. Description: Activity at 1 ppm against Lactobacillus plantarum; x=Effective. Format: functional, organism-based. In outline: as §1
The subject of assay [16] is Enterococcus faecalis. Description: Activity at 1 ppm against Streptococcus faecalis; x=Effective. The assay is classed as functional, organism-based. The gist of the method: as §1
In assay [17] the test system is Staphylococcus aureus. Description: Bactericidal activity against Staphylococcus aureus ATCC 6538 at 1 ppm concentration; - = Negative. The assay is classed as functional, organism-based.
Assay [18] concerns Enterococcus faecalis. Description: Activity against Streptococcus faecalis; xe=S. faecalis was inhibited at 10 p.p.m. but not at 1 ppm. The assay is classed as functional, organism-based. The gist of the method:
as §1

Assay [19] has as its system Staphylococcus aureus. Description: Bacteriostatic activity against Staphylococcus aureus ATCC 6538 at 10 ppm concentration; - = Negative. The assay is classed as functional, organism-based. In outline:
as §2

The subject of assay [20] is Lactiplantibacillus plantarum. Description: Activity at 10 ppm against Lactobacillus plantarum;* = Effective. Format: functional, organism-based. The gist of the method: as §1
The subject of assay [21] is Staphylococcus aureus. Description: Activity at 10 ppm against Staphylococcus aureus ATCC 6538;* = Effective. The assay is classed as functional, organism-based.
Assay [22] deals with Bacillus cereus. Description: Activity at 10 ppm against Bacillus cereus NRRL 3711;* = Effective. Format: functional, organism-based. The gist of the method: as §1
The subject of assay [23] is Staphylococcus aureus. Description: Bacteriostatic activity against Staphylococcus aureus ATCC 6538 at >10 ppm concentration; - = Negative. The assay is classed as functional, organism-based.
Assay [24] relates to Staphylococcus aureus. Description: Bactericidal activity against Staphylococcus aureus ATCC 6538 at >10 ppm concentration; - = Negative. The assay is classed as functional, organism-based.
Assay [25] relates to Staphylococcus aureus. Description: Bactericidal activity against Staphylococcus aureus ATCC 6538 at 10 ppm concentration; + =Positive. The assay is classed as functional, organism-based. In outline:
as §2

Take `C=C(CCCCCC)C(=O)Nc1cc([N+](=O)[O-])ccc1O`: the Activity result in [1] was “Concentration effective”; in the assay on Staphylococcus aureus [2], “Negative”; in the assay with Staphylococcus aureus [4], “Negative”; in the assay with Enterococcus faecalis [5] it was “Concentration effective”; in the assay on Bacillus cereus [6], “Concentration effective”; in the assay on Staphylococcus aureus [7], “Concentration effective”. In addition, inhibition of growth in the assay on Staphylococcus aureus [3] (MIC) required 1 µg/mL (≈ 3.42 µM).
In the case of `CCCCCCCCCC(=O)Nc1cc([N+](=O)[O-])ccc1O`, the Activity entry with Staphylococcus aureus [8] is “Concentration effective”; in the assay on Staphylococcus aureus [2], “Negative”; with Staphylococcus aureus [4] it was “Negative”. Moreover, in the assay on Staphylococcus aureus [3], the lowest concentration to inhibit growth (MIC) was 1 µg/mL (≈ 3.24 µM).
Regarding `CCCCCCCC(=O)Nc1ccc(Cl)c(Cl)c1`, the Activity result is “Concentration effective” in assay [1]; “Negative” in the assay on Staphylococcus aureus [2]; “A few resistant colonies grew” with Bacillus cereus [9]; “Negative” in the assay on Staphylococcus aureus [10]; “Concentration effective” with Staphylococcus aureus [7]. The MIC against Staphylococcus aureus [3] was 1 µg/mL (≈ 3.47 µM).
As for `O=S(=O)(Nc1ccc(Cl)c(Cl)c1)c1ccc(Cl)c(Cl)c1`, the Activity entry in assay [1] was “Concentration effective”; with Staphylococcus aureus [2] it was “Negative”; in the assay with Staphylococcus aureus [4], “Negative”; in the assay with Enterococcus faecalis [5], “Concentration effective”; with Bacillus cereus [6], “Concentration effective”; in the assay on Staphylococcus aureus [7], “Concentration effective”. In addition, the MIC against Staphylococcus aureus [3] stood at 1 µg/mL (≈ 2.69 µM).
Regarding `C=C(CCCCCCCC)C(=O)Nc1cc([N+](=O)[O-])ccc1O`, the Activity entry in the assay on Bacillus cereus [11] is “Concentration effective”; in the assay on Staphylococcus aureus [12], “Positive”; with Staphylococcus aureus [13], “Concentration effective”; with Staphylococcus aureus [14], “Positive”; in assay [15], “Concentration effective”; in the assay on Enterococcus faecalis [16] it was “Concentration effective”. Moreover, it took 1 µg/mL (≈ 3.12 µM) to inhibit growth with Staphylococcus aureus [3] (MIC).
In the case of `C=C(CCCCCCC)C(=O)Nc1cc([N+](=O)[O-])ccc1O`, the Activity result with Bacillus cereus [11] was “Concentration effective”; in the assay on Staphylococcus aureus [17], “Negative”; in the assay on Enterococcus faecalis [18], “Inhibited at 10ppm but not at 1ppm”; in the assay on Staphylococcus aureus [13], “Concentration effective”; in the assay with Staphylococcus aureus [14], “Negative”; in assay [15], “Concentration effective”. In the assay with Staphylococcus aureus [3], this molecule gave an MIC of 1 µg/mL (≈ 3.26 µM).
Take `C=C(CCCCC)C(=O)Nc1cc(Cl)cc(Cl)c1`: the Activity entry in assay [1] was “Concentration effective”; with Staphylococcus aureus [2] it was “Negative”; in the assay with Bacillus cereus [9], “A few resistant colonies grew”; in the assay with Staphylococcus aureus [4], “Negative”; with Staphylococcus aureus [7], “Concentration effective”. In the assay with Staphylococcus aureus [3], this molecule had an MIC of 1 µg/mL (≈ 3.49 µM).
As for `CCCCc1ccc(S(=O)(=O)Nc2cc([N+](=O)[O-])ccc2O)cc1`, the Activity result in assay [1] is “Concentration effective”; in the assay with Staphylococcus aureus [2] it was “Negative”; with Staphylococcus aureus [4], “Negative”; with Bacillus cereus [6], “Concentration effective”; in the assay with Staphylococcus aureus [7] it was “Concentration effective”. The molecule also registered an MIC against Staphylococcus aureus [3] of 10 µg/mL (≈ 28.5 µM).
For `CCCCCCCC(=O)Nc1ccc(Cl)c([N+](=O)[O-])c1`, the Activity result in [1] was “Concentration effective”; in the assay on Staphylococcus aureus [19], “Negative”; in the assay on Staphylococcus aureus [4], “Negative”; in the assay with Bacillus cereus [6], “Concentration effective”. The molecule also displayed an MIC against Staphylococcus aureus [3] of 1 µg/mL (≈ 3.35 µM).
As for `CCCCCCCCC(=O)Nc1ccc(Cl)c([N+](=O)[O-])c1`, the Activity result was “Concentration effective” in [1], “Negative” with Staphylococcus aureus [2], “A few resistant colonies grew” with Bacillus cereus [9] and “Negative” with Staphylococcus aureus [4]. In the assay with Staphylococcus aureus [3], this molecule registered an MIC of 1 µg/mL (≈ 3.2 µM).
Turning to `CCCCCCCC(=O)Nc1cc(Cl)cc(Cl)c1`, the Activity entry is “Negative” with Staphylococcus aureus [2]; “Concentration effective” in assay [20]; “Concentration effective” with Staphylococcus aureus [21]; “Negative” in the assay on Staphylococcus aureus [4]; “Concentration effective” with Bacillus cereus [22]. In addition, it took 1 µg/mL (≈ 3.47 µM) to inhibit growth against Staphylococcus aureus [3] (MIC).
As to `CCCCCCCC(=O)Nc1cc([N+](=O)[O-])ccc1O`, the Activity result in assay [1] is “Concentration effective”; in the assay with Staphylococcus aureus [2] (Bacteria), “Negative”; in the assay on Staphylococcus aureus [4], “Negative”; in the assay with Enterococcus faecalis [5] it was “Concentration effective”; in the assay with Bacillus cereus [6], “Concentration effective”; in the assay on Staphylococcus aureus [7] it was “Concentration effective”. The molecule also returned a minimal inhibitory concentration (MIC) in the assay with Staphylococcus aureus [3] of 1 µg/mL (≈ 3.57 µM).
As for `CCCCCCCCC(=O)Nc1cc(Cl)ccc1O`, the Activity result in the assay with Staphylococcus aureus [23] and in the assay with Staphylococcus aureus [24] was “Negative” in each case. Moreover, the MIC in the assay with Staphylococcus aureus [3] turned out to be 1 µg/mL (≈ 3.52 µM).
As to `O=[N+]([O-])c1cc(NS(=O)(=O)c2ccc(Cl)c(Cl)c2)ccc1Cl`, the Activity entry was “Concentration effective” in assay [1], “Negative” in the assay on Staphylococcus aureus [2], “Negative” in the assay on Staphylococcus aureus [4] and “Concentration effective” in the assay on Enterococcus faecalis [5]. For the same molecule, 1 µg/mL (≈ 2.62 µM) was the least that counted as inhibitory with Staphylococcus aureus [3] (MIC).
On to `CCCCc1ccc(S(=O)(=O)Nc2ccc(Cl)c([N+](=O)[O-])c2)cc1`, for which the Activity result in assay [1] was “Concentration effective”; with Staphylococcus aureus [19], “Negative”; with Staphylococcus aureus [4], “Negative”; in the assay on Enterococcus faecalis [5], “Concentration effective”. Moreover, in the assay with Staphylococcus aureus [3], it took 1 µg/mL (≈ 2.71 µM) to inhibit growth (MIC).
As to `CCCc1ccc(S(=O)(=O)Nc2ccc(Cl)c(Cl)c2)cc1`, the Activity result in assay [1] was “Concentration effective”; in the assay with Staphylococcus aureus [19], “Negative”; with Enterococcus faecalis [5], “Concentration effective”; in the assay on Staphylococcus aureus [25] it was “Negative”. The MIC against Staphylococcus aureus [3] came out at 1 µg/mL (≈ 2.9 µM).
For the molecule `CCCc1ccc(S(=O)(=O)Nc2cc(Cl)ccc2O)cc1`, the Activity result was “Concentration effective” in assay [1]; “Negative” in the assay on Staphylococcus aureus [2]; “Negative” with Staphylococcus aureus [4]; “Concentration effective” in the assay with Enterococcus faecalis [5]; “Concentration effective” in the assay with Bacillus cereus [6]; “Concentration effective” in the assay with Staphylococcus aureus [7]. The same molecule came in with an MIC with Staphylococcus aureus [3] of 1 µg/mL (≈ 3.07 µM).

What is called MIC is the lowest concentration found to suppress growth. The low end stands for a more susceptible organism, the high end for a less susceptible organism.
